Test results taken from ChEMBL document CHEMBL1177869, “Synthesis and dual PPARalpha/delta agonist effects of 1,4-disubstituted 1,2,3-triazole analogues of GW 501516” (Eur J Med Chem, 2010).
Activity calls are given as the source filed them. No cut-off for these calls is given here.

Assays:
[1] = Induction of [14C]-oleic acid oxidation in human differentiated skeletal muscle cells assessed as accumulation of oxidized [14C]-oleic acid after 4 hrs by liquid scintillation counting; format: functional
Procedure, shortened: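 Human skeletal muscle myoblasts grown to 70-80% confluence, then differentiated 7 days (DMEM 5.5 mM glucose, 2% FCS, 25 pM insulin). Compound at five concentrations from day 3 (96 h). [1-14C]oleic acid (1 μCi/mL, 100 μM) in DPBS with 10 mM HEPES and 1 mM L-carnitine, 4 h at 37 °C. Filter-trapped CO2 counted by scintillation, normalized to protein. EC50 by non-linear regression. GW 501516 positive control.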

[2] = molecular target: T1, Peroxisome proliferator-activated receptor alpha (Homo sapiens) (UniProt Q07869); assay: Agonist activity at human PPARalpha ligand binding domain expressed in COS-1 cells co-transfected with Gal4 at 10 uM by luciferase reporter gene assay; format: cell-based
T1 sequence (whole entry): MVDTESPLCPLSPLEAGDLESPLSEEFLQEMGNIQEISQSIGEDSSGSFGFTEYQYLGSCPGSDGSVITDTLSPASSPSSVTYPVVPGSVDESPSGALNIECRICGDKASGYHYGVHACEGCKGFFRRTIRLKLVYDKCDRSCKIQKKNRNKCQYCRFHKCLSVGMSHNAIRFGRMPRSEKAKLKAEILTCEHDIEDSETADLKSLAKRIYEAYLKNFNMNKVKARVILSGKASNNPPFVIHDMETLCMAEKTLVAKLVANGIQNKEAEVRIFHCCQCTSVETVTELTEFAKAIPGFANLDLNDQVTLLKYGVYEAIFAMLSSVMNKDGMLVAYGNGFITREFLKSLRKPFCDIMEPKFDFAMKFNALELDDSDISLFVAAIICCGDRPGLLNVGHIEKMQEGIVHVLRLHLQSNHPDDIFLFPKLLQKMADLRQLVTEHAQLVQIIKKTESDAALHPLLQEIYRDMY
Procedure, shortened: (§1)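 COS-1 cells in DMEM with 10% inactivated FBS, 37 °C, 5% CO2, plated 1 day before lipofectamine transfection. Per well: 320 ng (UAS)5-tk-LUC reporter, 640 ng empty pGL3 basic, 30 ng pSG5-GAL4-hPPAR (α, δ or γ). Compound 10 μM (DMSO negative control) added 5 h post-transfection. Cells kept 24 h, then lysed for luciferase read-out. Positive controls: EHA for PPARα, GW 501516 for PPARδ.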

[3] = molecular target: T2, Peroxisome proliferator-activated receptor delta (Homo sapiens) (UniProt Q03181); assay: Agonist activity at human PPARdelta ligand binding domain expressed in COS-1 cells co-transfected with Gal4 at 10 uM by luciferase reporter gene assay; format: cell-based
T2 sequence (whole entry): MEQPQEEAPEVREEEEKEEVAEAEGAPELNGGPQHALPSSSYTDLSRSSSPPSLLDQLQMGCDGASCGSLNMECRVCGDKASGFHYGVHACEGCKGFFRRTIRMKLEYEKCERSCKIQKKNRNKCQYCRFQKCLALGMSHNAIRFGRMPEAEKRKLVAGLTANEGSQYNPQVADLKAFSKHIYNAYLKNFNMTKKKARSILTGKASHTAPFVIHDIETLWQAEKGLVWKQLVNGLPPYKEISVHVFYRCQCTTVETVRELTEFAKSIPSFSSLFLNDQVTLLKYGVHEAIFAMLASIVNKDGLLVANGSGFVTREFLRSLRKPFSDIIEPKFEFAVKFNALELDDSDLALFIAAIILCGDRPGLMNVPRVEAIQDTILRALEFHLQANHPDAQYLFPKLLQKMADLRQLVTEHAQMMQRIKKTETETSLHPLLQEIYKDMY
Procedure, shortened: as §1, with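 “read-out.” for “read-out. Positive controls: EHA for PPARα, GW 501516 for PPARδ.”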

[4] = molecular target: T3, Peroxisome proliferator-activated receptor gamma (Homo sapiens) (UniProt P37231); assay: Agonist activity at human PPARgamma ligand binding domain expressed in COS-1 cells co-transfected with Gal4 at 10 uM by luciferase reporter gene assay; format: cell-based; procedure, shortened: as §1
T3 sequence (whole entry): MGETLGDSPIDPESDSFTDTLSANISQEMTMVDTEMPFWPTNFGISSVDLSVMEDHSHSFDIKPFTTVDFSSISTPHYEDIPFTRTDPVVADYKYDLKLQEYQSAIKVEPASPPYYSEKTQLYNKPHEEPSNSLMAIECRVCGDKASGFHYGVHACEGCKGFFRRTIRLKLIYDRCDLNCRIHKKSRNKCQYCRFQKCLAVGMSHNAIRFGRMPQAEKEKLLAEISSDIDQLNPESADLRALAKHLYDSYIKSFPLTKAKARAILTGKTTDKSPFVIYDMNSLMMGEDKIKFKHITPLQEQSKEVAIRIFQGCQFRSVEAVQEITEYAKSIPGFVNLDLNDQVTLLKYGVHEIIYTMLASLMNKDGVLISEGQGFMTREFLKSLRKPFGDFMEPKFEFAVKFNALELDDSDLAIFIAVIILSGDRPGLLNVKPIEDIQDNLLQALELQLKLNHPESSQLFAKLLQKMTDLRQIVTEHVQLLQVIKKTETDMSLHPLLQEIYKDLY

Structure (SMILES)	EC50 [1]	Activity [2]	Activity [3]	Activity [4]
Cc1cc(SCc2cn(-c3ccc(OC(F)(F)F)c(F)c3)nn2)ccc1OCC(=O)O	1.4 nM			
Cc1cc(SCc2cn(-c3ccc(OC(F)(F)F)cc3)nn2)ccc1OCC(=O)O	10 nM			
Cc1cc(SCc2cn(-c3ccc(OC(F)(F)F)c(Cl)c3)nn2)ccc1OCC(=O)O	12 nM	Active	Active	inactive
Cc1cc(SCc2cn(-c3ccc(C(F)(F)F)c(F)c3)nn2)ccc1OCC(=O)O	0.85 nM	Active	Active	inactive
Cc1cc(SCc2cn(-c3ccc(C(F)(F)F)cc3)nn2)ccc1OCC(=O)O	1.8 nM			
Cc1cc(SCc2sc(-c3ccc(C(F)(F)F)cc3)nc2C)ccc1OCC(=O)O [GW501516]	0.07 nM			
